Measured values: ChEMBL document CHEMBL3992522, “Antileishmanial Activity of Pyrazolopyridine Derivatives and Their Potential as an Adjunct Therapy with Miltefosine” (J Med Chem, 2017)
pIC50: −log10 of the molar value. Values after ≈ are worked out from the molar mass of the structure shown. Active and inactive are the calls of the source. The calls are words filed in the database; no cut-off is given here.

Key:
[1] = Half life in mouse liver S9 fractions at 1 mM in presence of NADPH by HPLC method; type: ADME, tissue-based
Leishmania donovani [2] = experiment: Antileishmanial activity against Leishmania donovani MHOM/IN/80/DD8 promastigote forms harboring luciferase gene at 50 uM after 72 hrs by Steady-Glo reagent based luminescence assay relative to control; type: functional; details: MHOM/IN/80/DD8, 72 h, read-out: GI
Method in brief: (§1)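 Exponential-phase Dd8-Luc promastigotes at 1×10^6/mL in M199 with 10% FBS, 24 °C, given 50 and 25 µM for 72 h. Vehicle 0.1% DMSO. Steady-Glo added 1:1, luminescence (RLU) read. IC50 from four-parameter Hill regression, derived only where inhibition exceeded 90%. Means of at least three independent experiments.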

Leishmania donovani [3] = experiment: Antileishmanial activity against Leishmania donovani MHOM/IN/80/DD8 amastigote forms harboring luciferase gene infected in mouse J774 cells at 25 uM after 72 hrs by Steady-Glo reagent based luminescence assay relative to control; type: functional; details: MHOM/IN/80/DD8, J774, 72 h, read-out: GI
Method in brief: (§2)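 Stationary-phase luciferase-expressing Dd8 promastigotes infected into J774 macrophages (4×10^4/mL seeded, 24 h, 37 °C, 5% CO2) at 1:8 macrophage:parasite for 24 h. Non-internalised parasites washed off. Compounds added at 50 and 25 µM in RPMI/10% FBS for 72 h. Lysis with Steady-Glo luciferin reagent plus PBS, luminescence read. Inhibition relative to untreated infected controls.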

Leishmania donovani [4] = experiment: Antileishmanial activity against Leishmania donovani amastigote forms infected in Balb/c mouse assessed as inhibition of parasitic burden in spleen at 200 mg/kg, ip administered for 5 consecutive days measured on day 7 post last treatment by Giemsa staining based assay relative to control; type: functional
[5] = Metabolic stability in mouse liver S9 fractions assessed as rate constant for metabolism at 1 mM after 60 mins in presence of NADPH by HPLC method; type: ADME, tissue-based
Leishmania donovani [6] = experiment: Antileishmanial activity against Leishmania donovani MHOM/IN/80/DD8 amastigote forms harboring luciferase gene infected in mouse J774 cells after 72 hrs by Steady-Glo reagent based luminescence assay; type: functional, cell-based; details: MHOM/IN/80/DD8, J774, 72 h
[7] = Cytotoxicity against mouse J774 cells assessed as cell viability […] after 72 hrs by MTT assay relative to control; type: cell-based; details: read-out: Activity
Method in brief: (§3)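 Vero and J774 cells seeded at 1×10^5 per well for 24 h, then exposed 72 h to seven two-fold dilutions from 500 to 7.81 μM. MTT solution (5 mg/mL stock) added for 2 h at 37 °C, formazan dissolved in DMSO and read at 540 nm. CC50 derived by the Huber and Koella method.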

Leishmania donovani [8] = experiment: Antileishmanial activity against Leishmania donovani MHOM/IN/80/DD8 promastigote forms harboring luciferase gene at 9.59 uM up to 72 hrs by MTT assay relative to control; type: functional; details: MHOM/IN/80/DD8, 72 h
Liver = experiment: Intrinsic clearance in mouse liver S9 fractions assessed per mg protein at 1 mM in presence of NADPH by HPLC method; type: ADME; details: s9, 1000 µM
[9] = Stability in pH 6.5 simulated intestinal fluid at 5 ug/ml after 120 mins by HPLC method
Method in brief: (§4)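 Incubated in simulated gastric fluid (pH 1.2) or simulated intestinal fluid (pH 6.5); percentage remaining intact determined after 120 min.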

Leishmania donovani [10] = experiment: Antileishmanial activity against Leishmania donovani amastigote forms infected in Balb/c mouse assessed as inhibition of parasitic burden in liver up to 100 mg/kg, ip administered for 5 consecutive days measured on day 7 post last treatment by Giemsa staining based assay relative to control; type: functional
Leishmania donovani [11] = experiment: Antileishmanial activity against Leishmania donovani MHOM/IN/80/DD8 promastigote forms harboring luciferase gene at 6.25 to 12.5 uM up to 4 days by Steady-Glo reagent based luminescence assay; type: functional
Method in brief: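 Log-phase luciferase promastigotes at 1.0×10^6 at 24 °C, pH 7.4, given two-fold dilutions from 200 to 6.25 µM. RLU in lysed cultures measured daily for up to 4 days to plot growth curves. Three independent experiments.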

Leishmania donovani [12] = experiment: Antileishmanial activity against Leishmania donovani MHOM/IN/80/DD8 amastigote forms harboring luciferase gene infected in mouse J774 cells at 50 uM up to 72 hrs by Giemsa staining based assay relative to control; type: functional; details: MHOM/IN/80/DD8, J774, 72 h
Method in brief: (§5)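 J774 macrophages in chamber slides infected with Dd8 promastigotes (1:10 cell:parasite in methods; 1:8 in legend) for 24 h, then treated 48 and 72 h. Cells methanol-fixed, stained with 20% Giemsa. Amastigotes per 100 macrophages counted against untreated infected controls.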

Leishmania donovani [13] = experiment: Antileishmanial activity against Leishmania donovani MHOM/IN/80/DD8 promastigote forms harboring luciferase gene at 50 uM up to 72 hrs by MTT assay relative to control; type: functional; details: MHOM/IN/80/DD8, 72 h
[14] = Cytotoxicity against African green monkey Vero cells assessed as reduction in cell viability after 72 hrs by MTT assay; type: cell-based; details: chlorocebus sabaeus; method in brief: as §3
[15] = Cytotoxicity against mouse J774 cells assessed as reduction in cell viability after 72 hrs by MTT assay; type: cell-based; method in brief: as §3
Leishmania donovani [16] = experiment: Antileishmanial activity against Leishmania donovani MHOM/IN/80/DD8 promastigote forms harboring luciferase gene after 72 hrs by Steady-Glo reagent based luminescence assay; type: functional; details: MHOM/IN/80/DD8, 72 h; method in brief: as §1
[17] = Cytotoxicity against African green monkey Vero cells assessed as cell viability up to 200 uM after 72 hrs by MTT assay relative to control; type: cell-based; details: chlorocebus sabaeus, read-out: Activity
[18] = Selectivity index, ratio of CC50 for mouse J774 cells to IC50 for Leishmania donovani MHOM/IN/80/DD8 amastigote forms infected in mouse J774 cells; type: toxicity, cell-based; details: read-out: Ratio CC50/IC50
Method in brief: (§6)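 CC50: Vero or J774 cells (1×10^5/well) exposed 72 h to seven two-fold dilutions, 500–7.81 μM; MTT 2 h at 37 °C, formazan in DMSO read at 540 nm. IC50: luciferase-expressing Dd8 amastigotes in J774 macrophages (1:8), 72 h, luminescence, four-parameter Hill fit. SI = CC50/IC50, IC50 mean of three experiments.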

[19] = Stability in pH 1.2 simulated gastric fluid at 5 ug/ml after 120 mins by HPLC method; method in brief: as §4
Leishmania donovani [20] = experiment: Antileishmanial activity against Leishmania donovani amastigote forms infected in Balb/c mouse assessed as inhibition of parasitic burden in liver at 200 mg/kg, ip administered for 5 consecutive days measured on day 7 post last treatment by Giemsa staining based assay relative to control; type: functional
Leishmania donovani [21] = experiment: Antileishmanial activity against Leishmania donovani MHOM/IN/80/DD8 amastigote forms harboring luciferase gene infected in mouse J774 cells after 72 hrs by Steady-Glo reagent based two fold dilution assay; type: functional; details: MHOM/IN/80/DD8, 72 h
Method in brief: (§7)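 Promastigotes or J774-resident amastigotes treated 72 h with six two-fold dilutions from 200 µM down to 6.25 µM. Luciferase RLU fitted by four-parameter Hill non-linear regression to derive the […] inhibitory concentration (MIC).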

Leishmania donovani [22] = experiment: Antileishmanial activity against Leishmania donovani MHOM/IN/80/DD8 promastigote forms harboring luciferase gene after 72 hrs by Steady-Glo reagent based two fold dilution assay; type: functional; details: MHOM/IN/80/DD8, 72 h; method in brief: as §7
[23] = Metabolic stability in mouse liver S9 fractions at 1 mM after 60 mins in presence of NADPH by HPLC method; type: ADME; details: read-out: Stability
Leishmania donovani [24] = experiment: Antileishmanial activity against Leishmania donovani MHOM/IN/80/DD8 amastigote forms harboring luciferase gene infected in mouse J774 cells at 50 uM after 72 hrs by Steady-Glo reagent based luminescence assay relative to control; type: functional; details: MHOM/IN/80/DD8, J774, 72 h, read-out: GI; method in brief: as §2
Leishmania donovani [25] = experiment: Antileishmanial activity against Leishmania donovani MHOM/IN/80/DD8 amastigote forms harboring luciferase gene infected in mouse J774 cells at 7.36 uM up to 72 hrs by Giemsa staining based assay relative to control; type: functional; details: MHOM/IN/80/DD8, J774, 72 h; method in brief: as §5
Leishmania donovani [26] = experiment: Antileishmanial activity against Leishmania donovani MHOM/IN/80/DD8 promastigote forms harboring luciferase gene at 25 uM after 72 hrs by Steady-Glo reagent based luminescence assay relative to control; type: functional; details: MHOM/IN/80/DD8, 72 h, read-out: GI; method in brief: as §1
[27] = Selectivity index, ratio of CC50 for African green monkey Vero cells to IC50 for Leishmania donovani MHOM/IN/80/DD8 amastigote forms infected in mouse J774 cells; type: toxicity, cell-based; details: read-out: Ratio CC50/IC50; method in brief: as §6
Leishmania donovani [28] = experiment: Antileishmanial activity against Leishmania donovani amastigote forms infected in Balb/c mouse assessed as inhibition of parasitic burden in spleen up to 100 mg/kg, ip administered for 5 consecutive days measured on day 7 post last treatment by Giemsa staining based assay relative to control; type: functional
Leishmania donovani [29] = experiment: Antileishmanial activity against Leishmania donovani MHOM/IN/80/DD8 amastigote forms harboring luciferase gene infected in mouse J774 cells at 6.25 to 12.5 uM up to 4 days by Steady-Glo reagent based luminescence assay; type: functional, cell-based
Method in brief: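 Infected J774 macrophages held at 37 °C with two-fold dilutions from 200 to 6.25 µM. Intracellular amastigote growth followed by luciferase activity in lysed macrophages, expressed as RLU, over time. Three independent experiments.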

Structure (SMILES): COc1ccc(OC)c(C2C3=C(CC(C)(C)CC3=O)Nc3c2c(-c2c[nH]c4ccccc24)nn3-c2ccc(Cl)c(Cl)c2)c1 (stereo not given)
- half-life at 1000 µM [1]: 40 min
- inhibition of growth at 50 µM (Leishmania donovani [2]): 90.6%
- inhibition of growth at 25 µM (Leishmania donovani [3]): 91.5%
- Imax (Leishmania donovani [4]): 68%
- k el at 1 h, 1000 µM [5]: 0.000283 s⁻¹
- pIC50 (Leishmania donovani [6]): 5.13
- viability at 72 h [7]: > 95%
- inhibition at 9.59 µM (Leishmania donovani [8]): > 95%
- CLH (Liver): 34.65 µL/min
- Stability [9]: 58%
- inhibition (INH) (Leishmania donovani [10]): >50%
- Activity (Leishmania donovani [11]): Active
- inhibition at 50 µM (Leishmania donovani [12]): > 93%
- inhibition at 50 µM (Leishmania donovani [13]): > 95%
- CC50 at 72 h [14]: 498 µM
- CC50 at 72 h [15]: 482 µM
- pIC50 (Leishmania donovani [16]): 5.02
- viability at 72 h [17]: > 95%
- selectivity ratio [18]: 65.5
- Stability [19]: 75%
- Imax (Leishmania donovani [20]): 62%
- MIC (Leishmania donovani [21]): 50 µM (≈ 30.7 µg/mL)
- MIC (Leishmania donovani [22]): 50 µM (≈ 30.7 µg/mL)
- remaining at 1 h, 1000 µM [23]: 31%
- inhibition of growth at 50 µM (Leishmania donovani [24]): 95.8%
- inhibition at 7.36 µM (Leishmania donovani [25]): > 93%
- inhibition of growth at 25 µM (Leishmania donovani [26]): 85.9%
- selectivity ratio [27]: 67.6
- inhibition (INH) (Leishmania donovani [28]): >50%
- Activity (Leishmania donovani [29]): Active
